Results reported in ChEMBL document CHEMBL1142097, “EthA, a common activator of thiocarbamide-containing drugs acting on different mycobacterial targets” (Antimicrob Agents Chemother, 2007).
Converted amounts (≈) assume the structure as drawn.

What was measured:
[1] = test system: Mycobacterium tuberculosis variant bovis BCG; experiment: Antimycobacterial activity against Mycobacterium bovis BCG Pasteur with pMV261 vector; assay type: functional
Method in brief: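 Agar MIC on Middlebrook 7H9 or 7H11 with OADC (ADC substituted for isoxyl-type drugs) plus graded drug levels; serial 10-fold dilutions of actively growing culture plated, incubated 37°C for 10–14 days; MIC = lowest concentration blocking 99% of growth. Recombinant Pasteur strains selected with 25 μg/ml kanamycin; ethR::hyg mutant carries a hygromycin-marked transposon in ethR.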

[2] = Drug metabolizing activity of Mycobacterium bovis BCG recombinant ethA expressed in Escherichia coli; assay type: ADME; settings: mycobacterium tuberculosis variant bovis bcg
Method in brief: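 N-terminal His6-tagged EthA expressed in E. coli (1 mM IPTG, 22°C, 24 h), Ni2+ affinity-purified with bound FAD. Drug incubated at 37°C for 1 h in 50 mM Tris-HCl pH 7.4, 100 mM KCl, 200 μg/ml BSA, 4 mM NADPH, 8 μg EthA.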

Row | Structure (SMILES) | MIC [1] [µg/mL] | Activity [2] [µmol/min/mg]
1 | COc1ccc(/C(C)=N/NC(N)=S)cc1 | 0.25 (≈ 1.12 µM) | 
2 | NC(=S)N/N=C/c1cccnc1 [NICOTHIAZONE] | 10 (≈ 55.5 µM) | 
3 | CC(C)CCOc1ccc(NC(=S)Nc2ccc(OCCC(C)C)cc2)cc1 [TIOCARLIDE] | 0.25 (≈ 0.624 µM) | 7.56
4 | CCc1cc(C(N)=S)ccn1 [ETHIONAMIDE] | 2 (≈ 12 µM) | 
5 | CC(C)CCSc1ccc(NC(=S)Nc2ccc(SCCC(C)C)cc2)cc1 | 40 (≈ 92.4 µM) | 7.37
6 | CC(=O)Nc1ccc(/C=N/NC(N)=S)cc1 [AMITHIOZONE] | 0.5 (≈ 2.12 µM) | 
